The text below walks through data of PMC10120451 (Journal of Enzyme Inhibition and Medicinal Chemistry, 2023).

Series [1] addresses PDIA1a domain (residues 18–137) of human PDIA1 (Homo sapiens, UniProt P07237). In words: Insulin turbidity assay with recombinant PDIA1a domain. To be noted: read-out: PDIA1a IC50 (insulin reduction); PDIA1a domain 8 µg/ml. Format: biochemical. The gist of the method:
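PDIA1a domain (human residues 18–137) was expressed in E. coli BL21(DE3) with an N-terminal His6-tag/TEV site, then purified by Ni affinity and size exclusion. Turbidity assay: 8 µg/ml protein in 0.1 mM potassium phosphate pH 7.6 and 2 mM EDTA, with 0.08 mM DTT during preincubation. Insulin with DTT was added to final 0.15 mM insulin and 0.16 mM DTT.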

The next series concerns CaCo-2 cells. Kind of series: 72 h proliferation inhibition test. Format: cell-based, human. The conditions noted are these: SRB.
A further series has as its system HT-29 cells. In words: 72 h proliferation inhibition test. Format: cell-based, human. The conditions noted are these: SRB.
The test system of a further series is arterial thrombosis. Kind of series: Rat model of arterial thrombosis. To be noted: intravenously, 10 min prior to induction of arterial thrombosis, rats. Format: in vivo. The gist of the method: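 Wistar rats were anaesthetised with pentobarbital (40 mg/kg i.p.) on a 37 °C heated table. Right common carotid artery was stimulated at 1 mA for 10 min via an anode under the artery and a subcutaneous hind-limb cathode.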

Another series addresses recombinant human PDIA1 (Homo sapiens, UniProt P07237). In words: Enzymatic insulin reduction. The series is classed as biochemical. To be noted: for IC50: PDIA1 IC50, insulin reduction assay, full-length PDIA1 6 µg/ml (96 nM), pH 7.6, 37 °C.
The target of a further series is T1, recombinant human PDIA3 (Homo sapiens, UniProt P30101).
T1 sequence (P30101 25-505): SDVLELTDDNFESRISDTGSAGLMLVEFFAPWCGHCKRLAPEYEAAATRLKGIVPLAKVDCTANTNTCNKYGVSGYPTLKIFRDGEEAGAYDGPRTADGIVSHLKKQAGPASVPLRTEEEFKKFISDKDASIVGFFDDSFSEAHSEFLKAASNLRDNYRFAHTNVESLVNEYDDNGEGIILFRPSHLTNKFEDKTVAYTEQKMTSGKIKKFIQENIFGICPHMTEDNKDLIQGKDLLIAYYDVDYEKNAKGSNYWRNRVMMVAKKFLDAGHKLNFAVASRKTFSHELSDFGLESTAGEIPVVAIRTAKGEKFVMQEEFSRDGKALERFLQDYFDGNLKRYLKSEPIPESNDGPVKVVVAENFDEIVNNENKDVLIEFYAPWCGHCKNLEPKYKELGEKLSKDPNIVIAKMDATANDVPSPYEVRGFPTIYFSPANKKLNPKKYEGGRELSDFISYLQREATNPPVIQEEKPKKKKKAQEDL
In words: Enzymatic insulin reduction. Format: biochemical. Summed up:
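Recombinant human PDIA3 (E. coli-expressed), 12 µg/ml (205 nM), was preincubated with test compound in 0.1 mM phosphate buffer pH 7.6, 2 mM EDTA and 0.08 mM DTT. Final DMSO was below 1%. Reaction was started with insulin plus DTT (final 0.15 mM insulin, 0.16 mM DTT). β-chain aggregation turbidity was read at 650 nm for 60 min at 37 °C.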

The nature of series [2]: Basal cytotoxicity test, neutral red uptake. The conditions noted are these: mouse, Balb/c 3T3 mouse embryo fibroblast cells. The series is classed as cell-based.

Values after ≈ are worked out from the molar mass of the structure shown.

Sequence of recombinant human PDIA1 (P07237 18-508): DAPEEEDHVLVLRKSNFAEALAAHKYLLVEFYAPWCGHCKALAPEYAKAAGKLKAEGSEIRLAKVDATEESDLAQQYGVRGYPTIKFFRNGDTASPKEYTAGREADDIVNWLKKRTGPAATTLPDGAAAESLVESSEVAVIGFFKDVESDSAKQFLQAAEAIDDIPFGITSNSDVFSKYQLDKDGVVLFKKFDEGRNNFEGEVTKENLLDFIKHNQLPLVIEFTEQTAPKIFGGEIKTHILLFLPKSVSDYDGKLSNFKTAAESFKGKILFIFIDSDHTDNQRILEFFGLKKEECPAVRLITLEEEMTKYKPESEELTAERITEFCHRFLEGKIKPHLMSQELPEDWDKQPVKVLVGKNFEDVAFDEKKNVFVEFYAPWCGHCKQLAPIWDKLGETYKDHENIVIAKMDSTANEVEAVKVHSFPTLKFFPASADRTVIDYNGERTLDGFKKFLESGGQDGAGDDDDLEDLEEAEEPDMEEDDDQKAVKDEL
Sequence of PDIA1a domain (residues 18–137) of human PDIA1 (P07237 18-137): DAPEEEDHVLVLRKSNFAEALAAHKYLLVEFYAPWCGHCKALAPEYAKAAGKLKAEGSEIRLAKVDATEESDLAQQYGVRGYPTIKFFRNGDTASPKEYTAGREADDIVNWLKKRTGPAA

In the case of `COc1ccc(N2C(=O)/C(=C\c3ccc([N+](=O)[O-])s3)SC2=S)cc1` [CCF642], the IC50 in series [1] was 13 ± 0.6 µM. In addition, the “IC50, 72-h antiproliferative assay, CaCo-2” value in the series on CaCo-2 cells came out at 0.41 ± 0.1 µg/mL (≈ 1.08 µM). The “IC50, 72-h antiproliferative assay, HT-29” value with HT-29 cells came to 0.41 ± 0.05 µg/mL (≈ 1.08 µM).
Turning to `O=c1c(O[C@@H]2O[C@H](CO)[C@@H](O)[C@H](O)[C@H]2O)c(-c2ccc(O)c(O)c2)oc2cc(O)cc(O)c12` [isoquercetin], the “effect on arterial thrombus formation (thrombus weight)” value with arterial thrombosis is reported as “only tended to reduce thrombosis”.
For the compound `C[C@@H]1O[C@@H](OC[C@H]2O[C@@H](Oc3c(-c4ccc(O)c(O)c4)oc4cc(O)cc(O)c4c3=O)[C@H](O)[C@@H](O)[C@@H]2O)[C@H](O)[C@H](O)[C@H]1O` [rutin], the IC50 was 4 ± 0.3 µM on recombinant human PDIA1 and greater than 200 µM on recombinant human PDIA3. Besides, in the series on arterial thrombosis, the “effect on arterial thrombus formation (thrombus weight)” value is given as “significantly inhibited arterial thrombus formation”.
With `CCCCc1ccc(S(=O)(=O)N2CC2C(C)=O)cc1` (stereo not drawn) [Compound C-3272, 1-[1–(4-Butylphenyl)sulphonylaziridin-2-yl]ethanone], the half-inhibitory concentration (IC50) at 24 h in series [2] was less than 1 µM.
Same read-out and setting: for `Cc1ccc(S(=O)(=O)N2CC2C(=O)O)cc1` (stereo not drawn) [Compound C-3612, Lithium 1-tosylaziridine-2-carboxylate] the value was 2610 ± 89 µM.
`Cc1ccc(S(=O)(=O)N2CC2C=O)cc1` (stereo not drawn) [Compound C-3262, 1-(p-tolylsulphonyl)aziridine-2-carbaldehyde] returned an IC50 at 24 h in series [2] of 4 ± 0.2 µM.
In the case of `O=C(C1CC1)N1CCN(Cn2sc3ccccc3c2=O)CC1` [LOC14], the “IC50, 72-h antiproliferative assay, CaCo-2” value in the series on CaCo-2 cells was determined as 9.12 ± 3.4 µg/mL (≈ 28.7 µM). Besides, the “IC50, 72-h antiproliferative assay, HT-29” value in the series on HT-29 cells was found to be 12.64 ± 8.4 µg/mL (≈ 39.8 µM).
For `NC(=O)C1CN1` (stereo not drawn) [Leakadine, 2-carbamoylaziridine], the inhibition at 1000 µM on recombinant human PDIA1 (read-out: Inhibition of PDIA1 activity) is roughly 30%.
Regarding `CC(=O)C1CN1S(=O)(=O)c1ccc(C)cc1` (stereo not drawn) [Compound C-3263, 1-[1-(p-tolylsulphonyl)aziridin-2-yl]ethanone], the IC50 at recombinant human PDIA1 stood at 15.6 ± 0.8 µM. For the same compound, the IC50 at 24 h in series [2] was determined as 8 ± 1 µM.
With `CCCCc1ccc(S(=O)(=O)N2CC2C=O)cc1` (stereo not drawn) [Compound C-3273, 1–(4-Butylphenyl)sulphonylaziridine-2-carbaldehyde], the figures for the IC50 on recombinant human PDIA1 and on recombinant human PDIA3 were 3.2 ± 0.2 µM and 5.4 ± 0.2 µM, respectively. For the same compound, the IC50 at 24 h in series [2] is less than 1 µM.
In the case of `Cc1ccc(S(=O)(=O)N2CC2C#N)cc1` (stereo not drawn) [Compound C-3314, 1-(p-tolylsulphonyl)aziridine-2-carbonitrile], the IC50 at recombinant human PDIA3 turned out to be 188 ± 7.5 µM. The same compound had an IC50 at 24 h in series [2] of 52 ± 3 µM.
With PACMA31, in series [1], the IC50 was found to be 18.3 ± 0.7 µM.
